ChEMBL document CHEMBL3853320, “Discovery of Imidazoquinolines as a Novel Class of Potent, Selective, and in Vivo Efficacious Cancer Osaka Thyroid (COT) Kinase Inhibitors” (J Med Chem, 2016)
In brackets after ≈: the same amount, converted by molar mass. Each block holds one compound with its values, some of them ahead of it. Activity calls are given as the source filed them. No cut-off for these calls is given here.

Experiments:
[1] = target: T1, Mitogen-activated protein kinase kinase kinase 8 (Homo sapiens, UniProt P41279); assay: Inhibition of human COT (66 to 395 residues) expressed in Sf21 cells using 5-Fluo-Ahx-AGAGSGQLIDSNleANSFVGTR-NH2 as substrate after 60 mins by caliper microfluidic mobility shift assay
[2] = Octanol-water partition coefficient, log P of the compound by shake-flask method; type: physicochemical
[3] = Drug excretion in bile-duct cannulated Sprague-Dawley rat bile at 3 mg/kg, iv; type: ADME, organism-based; details: read-out: Drug excretion
[4] = Metabolic stability in bile-duct cannulated Sprague-Dawley rat assessed as parent compound remaining in blood at 3 mg/kg, iv measured 1 hr post dose; type: ADME, organism-based; details: read-out: Stability
[5] = Equilibrium solubility of the compound at pH 4 after 16 hrs by mass spectrometric analysis; type: physicochemical; details: buffer
[6] = Metabolic stability in Sprague-Dawley rat liver microsomes assessed as parent compound remaining at 5 uM after 1 hr in presence of NADPH by HPLC/MS analysis; type: ADME; details: read-out: Stability
[7] = Metabolic stability in bile-duct cannulated Sprague-Dawley rat assessed as parent compound remaining in blood at 3 mg/kg, iv measured 4 hrs post dose; type: ADME, organism-based; details: read-out: Stability
Summary of the method: (§1)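 Bile-duct cannulated rats dosed in vivo. Parent and metabolites in each matrix were expressed as relative peak areas of the drug-related components detected, at the stated sampling time or collection period post dose.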

[8] = Drug excretion in bile-duct cannulated Sprague-Dawley rat urine at 3 mg/kg, iv; type: ADME, organism-based; details: read-out: Drug excretion
[9] = Metabolic stability in bile-duct cannulated Sprague-Dawley rat assessed as parent compound remaining in urine at 3 mg/kg, iv measured over 8 hrs post dose; type: ADME, organism-based; details: read-out: Stability; summary of the method: as §1
[10] = Protein binding in human plasma at 5 uM after 4 hrs by rapid equilibrium dialysis method; type: ADME, cell-free; details: read-out: PPB (converted)
[11] = Metabolic stability in bile-duct cannulated Sprague-Dawley rat assessed as parent compound remaining in bile at 3 mg/kg, iv measured over 8 hrs post dose; type: ADME, organism-based; details: read-out: Stability
[12] = Half life in wild type Sprague-Dawley rat liver microsomes at 5 uM preincubated for 3 mins followed by NADPH addition measured after 1 hr by HPLC/MS analysis; type: ADME
[13] = target: T1, Mitogen-activated protein kinase kinase kinase 8; assay: Inhibition of COT in LPS-stimulated human PBMC assessed as reduction in TNFalpha release incubated for 1 hr followed by stimulation with LPS for 4 hrs by HTRF assay
Summary of the method: (§2)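 Primary human PBMCs were stimulated with LPS. Read-outs were pERK, TNFα release, or p65 phosphorylation, each reported as IC50.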

[14] = Equilibrium solubility of the compound at pH 6.8 after 16 hrs by mass spectrometric analysis; type: physicochemical; details: buffer
[15] = target: T1, Mitogen-activated protein kinase kinase kinase 8; assay: Inhibition of COT in LPS-stimulated human PBMC assessed as reduction in ERK1/2 phosphorylation incubated for 60 mins followed by LPS stimulation for 12 mins by flow cytometric analysis; summary of the method: as §2
[16] = target: T1, Mitogen-activated protein kinase kinase kinase 8; assay: Inhibition of COT in LPS-stimulated human whole blood assessed as reduction in TNFalpha release incubated for 30 mins followed by stimulation with LPS for 3 hrs by HTRF assay; type: tissue-based
Summary of the method: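 Human whole blood was stimulated with LPS, and TNFα release was measured as IC50.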

[17] = Clearance in wild type Sprague-Dawley rat plasma at 1 mg/kg, iv; type: ADME, organism-based
Summary of the method: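 Male wild-type Sprague–Dawley rats were given 1 mg/kg intravenously. Clearance was derived from plasma.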

[18] = Inhibition of NFkappaB pathway in LPS-stimulated human PBMC assessed as reduction in p65 phosphorylation incubated for 60 mins followed by LPS stimulation for 12 mins by flow cytometric analysis analysis; summary of the method: as §2
[19] = Inhibition of MEK/ERK signaling pathway in TNFalpha-stimulated human A431 cells transfected with COT siRNA assessed as reduction in ERK1/2 phosphorylation incubated for 60 mins followed by stimulation with TNFalpha for 10 mins by Western blot analysis; type: cell-based; details: A-431
[20] = target: Receptor-type tyrosine-protein kinase FLT3 (Homo sapiens, UniProt P36888, D835Y); assay: Inhibition of FLT3 (563 to 993 residues) D835Y mutant (unknown origin) after 60 mins in presence of ATP by caliper microfluidic mobility shift assay
[21] = target: MAP kinase-interacting serine/threonine-protein kinase 2 (Homo sapiens, UniProt Q9HBH9); assay: Inhibition of MKNK2 (unknown origin) after 60 mins in presence of ATP by caliper microfluidic mobility shift assay
[22] = Inhibition of MEK/ERK signaling pathway in EGF-stimulated human A431 cells transfected with COT siRNA assessed as reduction in ERK1/2 phosphorylation incubated for 60 mins followed by stimulation with EGF for 10 mins by Western blot analysis; type: cell-based; details: A-431
[23] = test system: Canis familiaris; assay: Antiinflammatory activity in MSU-induced beagle dog acute synovitis model assessed as prevention of inflammation-driven lameness at 0.2 mg/kg, po administered once a week 3 hrs post MSU injection measured after 6 hrs post last dose; type: functional, organism-based; details: Canis lupus familiaris
Summary of the method: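 Lameness was induced in dogs by uric acid injection into the joint. Treatment was vehicle, test article at 5 or 15 mg/kg, or meloxicam 0.2 mg/kg. Vertical peak force of the affected limb was measured on a force plate while trotting. The read-out was the time after treatment for that force to recover to 60% of the value measured before lameness.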

[24] = Drug level in bile-duct cannulated Sprague-Dawley rat liver treated with N-(1-morpholinopropan-2-yl)-6-(8-(thiophen-2-yl)-1H-imidazo[4,5-c][1,7]naphthyridin-1-yl)benzo[d]thiazol-2-amine at 3 mg/kg, iv measured 8 hrs post dose; type: ADME, organism-based; details: in vivo
[25] = Drug level in bile-duct cannulated Sprague-Dawley rat kidney treated with N-(1-morpholinopropan-2-yl)-6-(8-(thiophen-2-yl)-1H-imidazo[4,5-c][1,7]naphthyridin-1-yl)benzo[d]thiazol-2-amine at 3 mg/kg, iv measured 8 hrs post dose; type: ADME, organism-based; details: in vivo
[26] = Drug level in bile-duct cannulated Sprague-Dawley rat bile treated with N-(1-morpholinopropan-2-yl)-6-(8-(thiophen-2-yl)-1H-imidazo[4,5-c][1,7]naphthyridin-1-yl)benzo[d]thiazol-2-amine at 3 mg/kg, iv measured 8 hrs post dose; type: ADME, organism-based; details: in vivo
[27] = Drug level in bile-duct cannulated Sprague-Dawley rat urine treated with N-(1-morpholinopropan-2-yl)-6-(8-(thiophen-2-yl)-1H-imidazo[4,5-c][1,7]naphthyridin-1-yl)benzo[d]thiazol-2-amine at 3 mg/kg, iv measured 8 hrs post dose; type: ADME, organism-based; details: in vivo
[28] = Drug level in bile-duct cannulated Sprague-Dawley rat bile treated with N-(1-morpholinopropan-2-yl)-6-(8-(pyridin-4-yl)-1H-imidazo[4,5-c][1,7]naphthyridin-1-yl)benzo[d]thiazol-2-amine at 3 mg/kg, iv measured over 8 hrs post dose; type: ADME, organism-based; details: in vivo
[29] = Drug level in bile-duct cannulated Sprague-Dawley rat blood treated with N-(1-morpholinopropan-2-yl)-6-(8-(pyridin-4-yl)-1H-imidazo[4,5-c][1,7]naphthyridin-1-yl)benzo[d]thiazol-2-amine at 3 mg/kg, iv measured 1 to 4 hrs post dose; type: ADME, organism-based; details: in vivo
[30] = Drug level in bile-duct cannulated Sprague-Dawley rat feces treated with N-(1-morpholinopropan-2-yl)-6-(8-(pyridin-4-yl)-1H-imidazo[4,5-c][1,7]naphthyridin-1-yl)benzo[d]thiazol-2-amine at 3 mg/kg, iv measured over 8 hrs post dose; type: ADME, organism-based; details: in vivo
[31] = Drug level in bile-duct cannulated Sprague-Dawley rat urine treated with N-(1-morpholinopropan-2-yl)-6-(8-(pyridin-4-yl)-1H-imidazo[4,5-c][1,7]naphthyridin-1-yl)benzo[d]thiazol-2-amine at 3 mg/kg, iv measured over 8 hrs post dose; type: ADME, organism-based; details: in vivo

T1 sequence (P41279 whole entry, the tested form may be a part): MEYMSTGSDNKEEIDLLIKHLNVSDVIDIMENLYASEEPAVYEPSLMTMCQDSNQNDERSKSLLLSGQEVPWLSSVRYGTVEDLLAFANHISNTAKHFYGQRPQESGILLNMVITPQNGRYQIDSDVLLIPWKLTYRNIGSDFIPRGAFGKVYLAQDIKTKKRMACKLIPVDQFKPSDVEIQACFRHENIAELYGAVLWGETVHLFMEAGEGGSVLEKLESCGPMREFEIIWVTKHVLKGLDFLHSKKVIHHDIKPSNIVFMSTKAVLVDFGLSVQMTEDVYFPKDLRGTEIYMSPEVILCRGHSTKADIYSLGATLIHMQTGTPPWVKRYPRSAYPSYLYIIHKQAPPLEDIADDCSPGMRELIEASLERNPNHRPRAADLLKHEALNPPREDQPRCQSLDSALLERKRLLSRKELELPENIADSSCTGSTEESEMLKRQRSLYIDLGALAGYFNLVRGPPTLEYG
Sequence of MAP kinase-interacting serine/threonine-protein kinase 2 (Q9HBH9 whole entry): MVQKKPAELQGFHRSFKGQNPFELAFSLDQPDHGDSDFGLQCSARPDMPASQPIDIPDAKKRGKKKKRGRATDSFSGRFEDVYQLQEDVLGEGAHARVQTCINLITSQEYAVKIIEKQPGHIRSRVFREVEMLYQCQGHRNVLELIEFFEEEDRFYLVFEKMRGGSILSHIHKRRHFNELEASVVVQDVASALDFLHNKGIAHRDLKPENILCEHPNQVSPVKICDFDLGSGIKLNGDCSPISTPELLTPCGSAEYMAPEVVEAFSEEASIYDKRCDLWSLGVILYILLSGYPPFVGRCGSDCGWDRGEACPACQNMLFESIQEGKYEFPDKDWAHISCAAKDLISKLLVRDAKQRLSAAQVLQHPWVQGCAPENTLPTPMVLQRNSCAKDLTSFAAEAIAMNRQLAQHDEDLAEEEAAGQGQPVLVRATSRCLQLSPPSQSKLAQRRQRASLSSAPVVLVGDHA

Compound: c1cc(-c2cc3c(cn2)ncc2ncn(-c4ccc5nc[nH]c5c4)c23)ccn1
- IC50 [1]: 100 nM

Compound: Clc1cc2c(cn1)ncc1ncn(-c3ccc4nc[nH]c4c3)c12
- IC50 [1]: > 10000 nM

Compound: Cc1cccc(-c2cc3c(cn2)ncc2ncn(-c4ccc5nc[nH]c5c4)c23)c1
- IC50 [1]: 200 nM

Compound: N#CCc1ccc(-n2cnc3cnc4cc(Cl)c(-c5ccsc5)cc4c32)cc1
- logP [2]: 5.4
- IC50 [1]: 800 nM

Compound: Cc1cnc(NC(=O)C2=C(O)c3ccccc3S(=O)(=O)N2C)s1
- Activity [23]: Active

Compound: CC(CN1CCOCC1)Nc1nc2ccc(-n3cnc4c(=O)[nH]c5cnc(-c6cccs6)cc5c43)cc2s1 (configuration not stated)
- Drug metabolism [24]: Metabolite_Detected
- Drug metabolism [25]: Metabolite_Detected
- Drug metabolism [26]: Metabolite_Detected
- Drug metabolism [27]: Metabolite_Detected

Compound: CC(CN1CCOCC1)Nc1nc2ccc(-n3cnc4c(=O)[nH]c5cnc(-c6ccncc6)cc5c43)cc2s1 (configuration not stated)
- Drug metabolism [28]: Metabolite_Detected
- Drug metabolism [29]: Metabolite_Detected
- Drug metabolism [30]: Metabolite_Detected
- Drug metabolism [31]: Metabolite_Detected

Compound: c1nc2ccc(-n3cnc4cnc5cnc(N6CCCCC6)cc5c43)cc2[nH]1
- IC50 [1]: 3500 nM

Compound: c1nc2ccc(-n3cnc4cnc5cnc(-c6cn[nH]c6)cc5c43)cc2[nH]1
- IC50 [1]: 150 nM

Compound: c1cncc(-c2cc3c(cn2)ncc2ncn(-c4ccc5nc[nH]c5c4)c23)c1
- IC50 [1]: 670 nM

Compound: Cc1ccc(-c2cc3c(cn2)ncc2ncn(-c4ccc5nc[nH]c5c4)c23)cc1
- IC50 [1]: 1300 nM

Compound: C1=C(c2cc3c(cn2)ncc2ncn(-c4ccc5nc[nH]c5c4)c23)CCCC1
- IC50 [1]: 1300 nM

Compound: c1nc2ccc(-n3cnc4cnc5cnc(-c6cnsc6)cc5c43)cc2[nH]1
- IC50 [1]: 160 nM

Compound: N#CCc1ccc(-n2cnc3cnc4ccc(-c5ccsc5)cc4c32)cc1
- logP [2]: 4.9
- IC50 [1]: 2600 nM

More lines, in order of falling IC50 [1], values ahead:

- solubility thermodynamic at 16 h [5]: < 4 µM
- IC50 [1]: 96 nM
- solubility thermodynamic at 16 h [14]: < 4 µM
Compound: c1ccc(-c2cc3c(cn2)ncc2ncn(-c4ccc5ncccc5c4)c23)cc1

- IC50 [1]: 90 nM
Compound: c1ccc(-c2cc3c(cn2)ncc2ncn(-c4ccc5nc[nH]c5c4)c23)cc1

- solubility thermodynamic at 16 h [5]: < 4 µM
- IC50 [1]: 80 nM
- solubility thermodynamic at 16 h [14]: < 4 µM
Compound: Cc1nc2ccc(-n3cnc4cnc5cnc(-c6ccccc6)cc5c43)cc2s1

- logP [2]: 3.9
- IC50 [1]: 50 nM
Compound: N#CCc1ccc(-n2cnc3cnc4cnc(-c5ccsc5)cc4c32)cc1

- logP [2]: 4
- IC50 [1]: 40 nM
Compound: c1nc2ccc(-n3cnc4cnc5cnc(-c6ccsc6)cc5c43)cc2[nH]1

- IC50 [1]: 38 nM
- IC50 [13]: 1250 nM
- IC50 [15]: 620 nM
Compound: C[C@@H](CN1CCOCC1)Nc1ccc2cc(-n3cnc4cnc5cnc(-c6ccncc6)cc5c43)ccc2n1

- logP [2]: 5.1
- dose excreted [3]: 0.63%
- remaining at 1 h [4]: 86%
- solubility thermodynamic at 16 h [5]: 261 µM (≈ 138 µg/mL)
- remaining at 1 h, 5 µM [6]: 66%
- remaining at 4 h [7]: 68%
- dose excreted [8]: 0.63%
- dose excreted at 8 h [9]: 1%
- IC50 [1]: 22 nM
- fraction unbound at 4 h, 5 µM [10]: < 0.01
- dose excreted at 8 h [11]: 4%
- half-life at 5 µM [12]: < 3 min
- IC50 [13]: 290 nM
- solubility thermodynamic at 16 h [14]: 13 µM (≈ 6.86 µg/mL)
- IC50 [15]: 280 nM
- IC50 [16]: > 10000 nM
- clearance [17]: 40 mL/min/kg
Compound: CC(CN1CCOCC1)Nc1nc2ccc(-n3cnc4cnc5cnc(-c6cccs6)cc5c43)cc2s1 (configuration not stated)

- IC50 [18]: > 25 µM
- IC50 [19]: 61 nM
- logP [2]: 4.2
- solubility thermodynamic at 16 h [5]: 6 µM (≈ 2.28 µg/mL)
- IC50 [20]: < 340 nM
- IC50 [1]: 20 nM
- fraction unbound at 4 h, 5 µM [10]: < 0.01
- IC50 [13]: 440 nM
- solubility thermodynamic at 16 h [14]: < 4 µM
- IC50 [21]: < 1400 nM
- IC50 [15]: 540 nM
- IC50 [16]: 1780 nM
- IC50 [22]: > 10 µM
Compound: c1cnc2ccc(-n3cnc4cnc5cnc(-c6ccsc6)cc5c43)cc2c1

- logP [2]: 4.4
- solubility thermodynamic at 16 h [5]: > 1000 µM
- IC50 [1]: 9 nM
- fraction unbound at 4 h, 5 µM [10]: < 0.01
- IC50 [13]: 130 nM
- solubility thermodynamic at 16 h [14]: 9 µM (≈ 4.69 µg/mL)
- IC50 [15]: 120 nM
- IC50 [16]: 1010 nM
Compound: CC(CN1CCOCC1)Nc1nc2ccc(-n3cnc4cnc5cnc(-c6ccccc6)cc5c43)cc2s1 (configuration not stated)

- logP [2]: 3.2
- solubility thermodynamic at 16 h [5]: > 1000 µM
- IC50 [1]: 4 nM
- IC50 [13]: 30 nM
- solubility thermodynamic at 16 h [14]: 135 µM (≈ 69.7 µg/mL)
- IC50 [15]: 30 nM
- IC50 [16]: 80 nM
- clearance [17]: 221 mL/min/kg
Compound: C[C@H](CN1CCOCC1)Nc1ccc2cc(-n3cnc4cnc5cnc(-c6ccncc6)cc5c43)ccc2n1
